An excerpt weighted towards active compounds, which were near 4.4% of everything screened.
HTR2A ag: mouse Htr2a agonists via beta-arrestin recruitment, primary screen, cell-based, luminescence | 5-hydroxytryptamine receptor 2A (Mus musculus), P35363 | CHO-K1 mHTR2A beta-arrestin complementation; percent of 30 µM serotonin response | activation, % at 7.6 µM | actives 0.66% (n = 360,000);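 active = activation above a run cutoff, the mean activation of all tested compounds plus 3 SD, cut at about 14% in these data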
Target sequence (P35363 whole entry, looked up): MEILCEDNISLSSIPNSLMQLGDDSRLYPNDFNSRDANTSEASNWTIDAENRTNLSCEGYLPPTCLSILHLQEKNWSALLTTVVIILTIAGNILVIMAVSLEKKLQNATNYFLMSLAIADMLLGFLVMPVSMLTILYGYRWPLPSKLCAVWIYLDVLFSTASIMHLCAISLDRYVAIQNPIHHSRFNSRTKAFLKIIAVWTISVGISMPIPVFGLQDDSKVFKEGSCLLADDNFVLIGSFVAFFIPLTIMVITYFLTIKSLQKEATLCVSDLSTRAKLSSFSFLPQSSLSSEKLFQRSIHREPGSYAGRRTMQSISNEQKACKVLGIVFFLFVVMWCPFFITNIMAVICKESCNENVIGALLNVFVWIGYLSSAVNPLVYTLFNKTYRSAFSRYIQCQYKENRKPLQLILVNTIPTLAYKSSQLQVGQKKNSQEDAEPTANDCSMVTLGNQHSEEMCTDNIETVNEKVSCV
bovine MsrA act: bovine MsrA enzyme activators, primary screen, biochemical, absorbance, HTS | AID 602163, 2012 | activation, % at 10.6 µM | Methionine sulfoxide reductase A (Bos taurus) | purified bovine MsrA, absorbance read-out | actives 0.3% (n = 360,000); in the data active = activation above about 7.5%
Tb MetRS inh: T. brucei MetRS inhibitors, primary screen, biochemical, luminescence; purified T. brucei MetRS, ATP depletion, Kinase-Glo luminescence; inhibition, % at 11.9 µM; AID 624268, 2012; actives 0.4% (n = 360,000);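 active = inhibition above a per-plate cutoff of the control wells' mean inhibition plus 3 SD, cut at about 5.5% in these data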
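Test system – parasite MetRS enzyme · Reagent – substrates ATP, L-methionine and bulk Escherichia coli tRNA · Doses – 11.9 µM compound single dose, 0.9% DMSO · Times – 15 min enzyme-compound preincubation, 2 h reaction, 10 min detection, 25 °C · Signal – Kinase-Glo luminescence, ATP depletion format · Controls – DMSO-only wells as low control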
AHR activator: AHR activators, primary screen, cell-based, luminescence, luciferase reporter, human; AHR-responsive luciferase reporter cells; actives 2.5% (n = 320,000); activation, % at 5 µM; AID 2796, 2010; in the data active = activation above about 47%
MsrA inh: bovine MsrA enzyme inhibitors, primary screen, biochemical, absorbance, HTS; Methionine sulfoxide reductase A (Bos taurus); purified bovine MsrA, absorbance read-out; inhibition, % at 15.5 µM; actives 0.75% (n = 360,000); AID 651718, 2012
AI-2 QS mod: Vibrio harveyi AI-2 quorum sensing modulators, primary screen, JMH597 strain, luminescence/OD600 ratio; Vibrio harveyi JMH597 AI-2 luminescence/OD600 ratio, 9 h; hits give low values; strain lacks LuxN and CqsS sensors; 0 = neutral-control median; activity change, % at 7.5 µM; actives 0.4% (n = 300,000); in the data active = activity change below about -75%, passing the limit was not always enough;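 note: luminescence divided by OD600 gain over 9 h not by final OD600 alone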
MsrA conf: bovine MsrA inhibitors, retest, confirmation, biochemical, absorbance, HTS; shares compounds with MsrA inh; purified bovine MsrA, absorbance read-out; inhibition, % at 15.5 µM; actives 41% (n = 2,300); AID 651822, 2012;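 note: coupled to thioredoxin reductase with NADPH and selenocystamine and DMSO as substrate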
A number is an active result; 0 = inactive; - = no result given. Cut-off read from the data, not from the text of the source, unless noted: active = inhibition above about 4.5%; inactive = the rest.

SMILES	HTR2A ag	bovine MsrA act	Tb MetRS inh	AHR activator	MsrA inh	AI-2 QS mod	MsrA conf
NC(=O)[C@@H]1CCCN1C(=O)[C@@H](Cc1ccccc1)NC(=O)[C@H]1O[C@@H](n2ccc(N)nc2=O)[C@H](O)[C@@H]1O	-	-	-	-	0	-	-
COC(=O)C1CCN(C(=O)COC(=O)/C=C/c2ccc(O)c(OC)c2)CC1	0	0	0	0	0	-	-
Cc1cc2ccccn2c1C(=O)Nc1ccccc1	0	0	0	59.5	5.1	0	0
O=C(N/C(=C/c1ccc([N+](=O)[O-])cc1)C(=O)N1CCOCC1)c1ccco1	0	0	0	0	4.9	0	0
CCOC(=O)c1sc(C)c2c(=O)n(CC)nnc12	0	0	0	0	5.7	0	0
COc1cc2c(cc1[N+](=O)[O-])n(C(C)C)c(=O)n2C(C)C	0	0	0	0	8.7	0	6.3
CCOc1cccc(/C=N/NC(=O)c2cccnc2)c1O	0	0	0	0	0	0	-
Cn1c(=O)n(C)c2cc(/C=N/NC(N)=S)ccc21	0	0	0	0	5.5	0	4.8
CCOC(=O)c1nnsc1Nc1ccc(C)c(C)c1	0	0	0	0	8.2	0	7.0
C/C(=C\C=C\c1ccccc1)C(=O)c1c(C)cc(C)[nH]c1=O	0	0	0	0	7.4	0	5.9
CN(C)c1ccc(/C=C2\CCC/C(=C\c3ccccc3)C2=O)cc1	0	0	0	0	0	0	-
Cc1cc(C)cc(N2CN=c3s/c(=C\c4ccco4)c(=O)n3C2)c1	0	0	0	0	0	0	-
CN(C)CCNc1ncnc2c1ncn2[C@H]1CN(CCc2ccccc2)C[C@@H](CO)O1	0	0	0	-	0	-	-
COc1ccccc1C1=CC(=O)C[C@H](c2ccc3c(c2)OCO3)C1	0	0	0	0	6.3	-	0
CCOC(=O)Nc1sc(C)c(C)c1C(=O)OCC	0	0	0	0	0	0	-
CN1CCN(c2nc(C#N)cc(-c3ccccc3)n2)CC1	0	0	0	0	5.0	0	0
COc1cc(S(=O)(=O)N2CCOCC2)cc(C(=O)OCC(=O)NC2CCCCC2)c1OC	0	0	0	0	0	-	-
O=C1/C(=C/c2ccc(C(=O)O)cc2)CCC/C1=C\c1ccc(C(=O)O)cc1	0	0	0	0	8.8	0	6.6
COc1cccc(/C(C)=N/Nc2ccc(S(=O)(=O)N3CCCCC3)cn2)c1	0	0	0	0	4.8	-	0
C#CCOCCOCCOCCNc1nc(N2CCN(C(=O)[C@H]([C@@H](C)CC)n3cc(CCC(=O)O)nn3)CC2)nc(N2CCN(C(=O)[C@H](CCCCN)n3cc(CC(C)O)nn3)CC2)n1 (some centres undefined)	0	0	0	-	0	-	-
Cc1ccc2nc(-c3ccc(F)cc3)c(Cc3cccc(F)c3)n2c1	-	-	-	-	0	-	-
O=C1NC(=O)/C(=C/c2ccco2)N1	0	0	0	0	7.9	-	6.2
O=c1/c(=C/c2ccco2)sc2n1CN(c1cccc(Br)c1)CN=2	0	0	0	0	5.2	0	0
O=C(Nc1ccncc1)Nc1cccc(Cl)c1	0	0	0	0	0	0	-
COC(=O)Nc1ccc(S(=O)(=O)Nc2ccc(O)cc2)cc1	0	0	0	0	0	0	-
SMILES	HTR2A ag	bovine MsrA act	Tb MetRS inh	AHR activator	MsrA inh	AI-2 QS mod	MsrA conf
CC(CC(=O)Nc1ccccc1)NCCCN1CCCC1=O (centres undefined)	0	0	0	0	0	0	-
Cc1cc[n+](-c2[nH]c(=O)sc2/C=N/N=C(\[O-])c2ccccc2)cc1	0	0	0	0	5.0	0	0
NS(=O)(=O)c1ccc(N=NN2CCCCC2)cc1	0	0	0	0	5.3	0	0
Cc1ccc(C(=O)N/C(N)=N/c2nc3ccccc3o2)cc1	0	0	0	0	0	0	-
CC(C)C[C@H]1COc2cccc(N3CCCC3)c2S(=O)(=O)N1	-	-	-	-	0	-	-
CC(C)(CO)Nc1ccc([N+](=O)[O-])cc1[N+](=O)[O-]	0	0	0	0	5.3	0	0
Cc1ccccc1-c1cccc([C@@H]2C[C@H]3[C@H](CON3C)CN2Cc2cc(Cl)cc(Cl)c2)c1	0	0	0	-	0	-	-
CC(=O)Cc1nsc(NC(=O)c2ccc(-c3ccc(F)cc3)o2)n1	0	0	0	0	7.0	0	5.4
C/C(=C\c1ccc(C)o1)C(=O)c1c(C)cc(C)[nH]c1=O	0	0	0	0	7.3	0	0
Cc1cc2ccccn2c1C(=O)Nc1ccc(Cl)cc1	0	0	0	0	0	0	-
C/C(=N\Nc1ccc(C#N)cc1[N+](=O)[O-])c1ccc(O)cc1	0	0	0	0	16	0	17
Cc1c(C(=O)N/N=C/c2ccc(N3CCOCC3)cc2)nc2ccccn12	0	0	0	0	5.7	0	5.8
CCOC(CCn1ccc(O)c(Cc2ccc(Cl)cc2)c1=O)OCC	0	0	0	0	0	0	-
COc1cccc(-n2cnnn2)c1	0	0	0	0	0	0	-
O=c1c2ccccc2on1-c1ccccc1	0	0	0	-	0	-	-
Cc1ccccc1OCCNc1cc(N2CCNCC2)ccc1[N+](=O)[O-]	-	-	-	0	-	0	-
COc1ccc(S(=O)(=O)c2c(C)c(NS(=O)(=O)c3ccccc3)cc(C)c2O)cc1	0	0	0	0	0	0	-
Cc1csc(NC(=O)c2ccc(C)o2)n1	0	0	0	0	0	0	-
O=C(O)c1cccn2c(=O)c3ccccc3nc12	0	0	0	0	4.7	0	0
C=CCN=C1NC(CCc2ccccc2)C(C(=O)OC)=C(C)N1Cc1cccc(C(F)(F)F)c1 (centres undefined)	-	-	-	-	0	-	-
COc1cc(C)c(/C=C/C(C)=C/C=C/C(C)=C/C(=O)O)c(C)c1C	0	0	0	0	4.7	0	0
COC(=O)CSC1=C(C#N)C(=O)NC2(CCCCC2)S1	0	0	0	0	5.7	0	0
COc1ccc(S(=O)(=O)N2CCc3ccccc32)cc1C(=O)NCC(c1ccco1)N1CCCC1 (centres undefined)	0	0	0	0	0	-	-
C/C(=C\c1ccc2c(c1)OCO2)C(=O)c1c(C)cc(C)[nH]c1=O	0	0	0	0	5.5	0	0

Bioassay records (PubChem BioAssay)
